Tests used:
[1] = target: Telomerase reverse transcriptase (Homo sapiens) (UniProt O14746); test: Inhibition of human tert transcriptional activity assessed as SEAP activity at 10 uM after 24 hrs by SEAP reporter assay; set-up: scale not given: the % may be the effect or the level left
How it was run: (§1)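 Reporter assay for hTERT transcriptional activity using secreted alkaline phosphatase. About 2 × 10³ cells per well were grown for 24 h at 37 °C, then given fresh medium. Buffer was added to the medium: 2 M diethanolamine, 1 mM MgCl2 and 20 mM L-homoarginine. p-Nitrophenyl phosphate was added to 12 mM final. The rate of absorbance increase was read at 405 nm.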

[2] = Cytotoxicity against human H1299 cells assessed as cell viability at 100 uM after 48 hrs by MTT assay; type: functional; settings: NCI-H1299, 48 h, read-out: Activity
How it was run: (§2)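 About 2×10³ H1299 cells per well were grown for 24 h at 37 °C in 5% CO2. Compound was dissolved in DMSO immediately before use, diluted in complete medium and left on cells for 48 h. MTT was then added for 4 h at 37 °C, followed by SDS/DMF lysis buffer for 16 h at 37 °C. Absorbance was read at 550 nm.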

[3] = target: Telomerase reverse transcriptase (Homo sapiens) (UniProt O14746); test: Inhibition of human tert transcriptional activity assessed as SEAP activity at 100 uM after 24 hrs by SEAP reporter assay; set-up: scale not given: the % may be the effect or the level left; how it was run: as §1
[4] = Cytotoxicity against human H1299 cells assessed as cell viability at 1 uM after 48 hrs by MTT assay; type: functional; settings: NCI-H1299, 48 h, read-out: Activity; how it was run: as §2
[5] = Cytotoxicity against human H1299 cells assessed as cell viability at 10 uM after 48 hrs by MTT assay; type: functional; settings: NCI-H1299, 48 h, read-out: Activity; how it was run: as §2
[6] = target: Telomerase reverse transcriptase (Homo sapiens) (UniProt O14746); test: Inhibition of human tert transcriptional activity assessed as SEAP activity at 1 uM after 24 hrs by SEAP reporter assay; set-up: scale not given: the % may be the effect or the level left; how it was run: as §1

Sequence of Telomerase reverse transcriptase (Homo sapiens) (O14746 whole entry): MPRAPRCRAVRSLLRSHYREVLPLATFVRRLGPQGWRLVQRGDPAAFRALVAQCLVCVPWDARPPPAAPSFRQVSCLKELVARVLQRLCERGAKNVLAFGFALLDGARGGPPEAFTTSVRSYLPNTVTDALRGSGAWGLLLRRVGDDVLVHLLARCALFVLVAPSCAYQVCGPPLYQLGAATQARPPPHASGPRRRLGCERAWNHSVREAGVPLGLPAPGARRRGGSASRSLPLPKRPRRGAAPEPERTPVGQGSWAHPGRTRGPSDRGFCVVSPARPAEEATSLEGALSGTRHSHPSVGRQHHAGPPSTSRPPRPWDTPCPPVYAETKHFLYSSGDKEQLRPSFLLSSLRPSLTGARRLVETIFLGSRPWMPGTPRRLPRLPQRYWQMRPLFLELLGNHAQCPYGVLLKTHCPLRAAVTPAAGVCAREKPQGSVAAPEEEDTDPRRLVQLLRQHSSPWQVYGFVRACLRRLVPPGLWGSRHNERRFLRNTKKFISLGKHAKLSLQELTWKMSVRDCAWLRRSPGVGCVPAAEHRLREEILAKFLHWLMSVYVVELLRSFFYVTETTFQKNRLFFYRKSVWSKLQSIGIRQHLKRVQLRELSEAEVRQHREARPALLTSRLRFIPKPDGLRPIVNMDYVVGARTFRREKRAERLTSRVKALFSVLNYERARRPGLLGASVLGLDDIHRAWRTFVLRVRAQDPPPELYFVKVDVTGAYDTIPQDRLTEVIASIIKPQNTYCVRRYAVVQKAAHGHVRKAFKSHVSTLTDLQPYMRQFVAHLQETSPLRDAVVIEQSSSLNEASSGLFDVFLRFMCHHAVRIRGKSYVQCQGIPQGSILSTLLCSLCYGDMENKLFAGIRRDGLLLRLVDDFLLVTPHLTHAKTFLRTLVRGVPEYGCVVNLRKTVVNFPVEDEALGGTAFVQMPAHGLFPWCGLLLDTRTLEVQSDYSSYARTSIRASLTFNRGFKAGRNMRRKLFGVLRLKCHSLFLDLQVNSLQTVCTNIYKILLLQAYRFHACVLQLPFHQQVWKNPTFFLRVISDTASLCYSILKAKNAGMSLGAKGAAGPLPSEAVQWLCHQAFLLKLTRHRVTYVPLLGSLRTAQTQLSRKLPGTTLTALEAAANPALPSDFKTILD

| SMILES | Activity [1] [%] | Activity [3] [%] | Activity [6] [%] | viability at 100 µM [2] [%] | viability at 1 µM [4] [%] | viability at 10 µM [5] [%] |
| --- | --- | --- | --- | --- | --- | --- |
| O=C(Sc1nc2ccc3c(c2[nH]1)C(=O)c1ccccc1C3=O)c1cc(C(F)(F)F)ccc1C(F)(F)F | 96 | 75 | 102 | 79 | 95 | 100 |
| O=C1c2c(O)ccc(O)c2C(=O)c2c(NCCNCCO)ccc(NCCNCCO)c21 [MITOXANTRONE] | 10 | 7 | 21 | 0 | 24 | 0 |
| O=C1c2ccccc2C(=O)c2c1ccc1nc(SCC(=O)N3CCOCC3)[nH]c21 | 87 | 40 | 103 | 70 | 91 | 88 |
| Cc1ccccc1CSc1nc2ccc3c(c2[nH]1)C(=O)c1ccccc1C3=O | 83 | 29 | 88 | 76 | 88 | 81 |
| Nc1ccc2c(c1N)C(=O)c1ccccc1C2=O | 77 | – | – | 39 | 105 | 95 |
| O=C(Sc1nc2ccc3c(c2[nH]1)C(=O)c1ccccc1C3=O)c1ccccc1[N+](=O)[O-] | 92 | 81 | 98 | 76 | 80 | 78 |
| O=C1c2ccccc2C(=O)c2c1ccc1nc(SC(=O)N3CCOCC3)[nH]c21 | 87 | 71 | 93 | 90 | 89 | 94 |
| O=C1c2ccccc2C(=O)c2c1ccc1nc(SCC(=O)N3CCCC3)[nH]c21 | 100 | 64 | 100 | 62 | 89 | 102 |
| CN1CCN(C(=O)Sc2nc3ccc4c(c3[nH]2)C(=O)c2ccccc2C4=O)CC1 | 99 | 38 | 89 | 71 | 102 | 120 |
| O=C1c2ccccc2C(=O)c2c1ccc1nc(SC(=O)N3CCCCC3)[nH]c21 | 104 | 81 | 98 | 116 | 97 | 116 |
| O=C1c2ccccc2C(=O)c2c1ccc1nc(SC(=O)N3CCCC3)[nH]c21 | 105 | 95 | 96 | 124 | 110 | 117 |
| O=C(CCc1ccccc1)Sc1nc2ccc3c(c2[nH]1)C(=O)c1ccccc1C3=O | 95 | 81 | 97 | 69 | 95 | 93 |
| COc1cccc2c1C(=O)c1c(O)c3c(c(O)c1C2=O)C[C@@](O)(C(=O)CO)C[C@@H]3O[C@H]1C[C@H](N)[C@H](O)[C@H](C)O1 [DOXORUBICIN] | 14 | 5 | 34 | 0 | 17 | 0 |
| Cc1cc(C(=O)Sc2nc3ccc4c(c3[nH]2)C(=O)c2ccccc2C4=O)c(C)o1 | 100 | 89 | 104 | 95 | 95 | 91 |

Further lines, with some results ahead:

| Activity [1] [%] | Activity [3] [%] | Activity [6] [%] | SMILES | viability at 100 µM [2] [%] | viability at 1 µM [4] [%] | viability at 10 µM [5] [%] |
| --- | --- | --- | --- | --- | --- | --- |
| 58 | 41 | 92 | O=C1c2ccccc2C(=O)c2c1ccc1nc(SCCCCCBr)[nH]c21 | 37 | 84 | 82 |
| 50 | 8 | 85 | O=C1c2ccccc2C(=O)c2c1ccc1nc(SCCCN3CCCCC3)[nH]c21 | 38 | 71 | 70 |
| 98 | 64 | 97 | CCN(CC)C(=O)CCSc1nc2ccc3c(c2[nH]1)C(=O)c1ccccc1C3=O | 44 | 94 | 77 |
| 100 | 14 | 111 | O=C1c2ccccc2C(=O)c2c1ccc1nc(SCCN3CCCCC3)[nH]c21 | 30 | 86 | 79 |
| 96 | 54 | 100 | O=C1c2ccccc2C(=O)c2c1ccc1nc(SCCCCCl)[nH]c21 | 83 | 91 | 97 |
| 91 | 69 | 97 | C=CCSc1nc2ccc3c(c2[nH]1)C(=O)c1ccccc1C3=O | 79 | 100 | 96 |
| 93 | 49 | 96 | CCN(CC)C(=O)CSc1nc2ccc3c(c2[nH]1)C(=O)c1ccccc1C3=O | 54 | 97 | 90 |
| 98 | 53 | 105 | O=C1c2ccccc2C(=O)c2c1ccc1nc(SCCCCCCCl)[nH]c21 | 88 | 83 | 85 |
| 83 | 61 | 88 | COC(=O)CCCSc1nc2ccc3c(c2[nH]1)C(=O)c1ccccc1C3=O | 57 | 83 | 83 |
| 105 | 36 | 119 | O=C1c2ccccc2C(=O)c2c1ccc1nc(SCCN3CCOCC3)[nH]c21 | 73 | 106 | 127 |
| 97 | 45 | 105 | O=C1c2ccccc2C(=O)c2c1ccc1nc(SCCC(=O)N3CCOCC3)[nH]c21 | 50 | 99 | 102 |
| 85 | 52 | 94 | C#CCSc1nc2ccc3c(c2[nH]1)C(=O)c1ccccc1C3=O | 75 | 94 | 96 |
| 90 | 67 | 87 | O=C1c2ccccc2C(=O)c2c1ccc1nc(SCCC(=O)N3CCCC3)[nH]c21 | 57 | 107 | 110 |
| 87 | 64 | 88 | COC(=O)/C=C/CSc1nc2ccc3c(c2[nH]1)C(=O)c1ccccc1C3=O | 72 | 98 | 75 |
| 104 | 88 | 106 | CCN(CC)C(=O)Sc1nc2ccc3c(c2[nH]1)C(=O)c1ccccc1C3=O | 116 | 118 | 119 |
| 91 | 85 | 94 | CCCN(CCC)C(=O)CSc1nc2ccc3c(c2[nH]1)C(=O)c1ccccc1C3=O | 93 | 95 | 86 |
| 105 | 53 | 111 | CCCCSc1nc2ccc3c(c2[nH]1)C(=O)c1ccccc1C3=O | 77 | 82 | 135 |
